Results taken from ChEMBL document CHEMBL1140497, “The molecular pruning of a phosphoramidate peptidomimetic inhibitor of prostate-specific membrane antigen” (Bioorg Med Chem, 2007).

What follows are molecules tested against Glutamate carboxypeptidase 2 (Homo sapiens, UniProt Q04609) (assay: Inhibition of PSMA). Conditions: not given.
Sequence of Glutamate carboxypeptidase 2 (Q04609 whole entry): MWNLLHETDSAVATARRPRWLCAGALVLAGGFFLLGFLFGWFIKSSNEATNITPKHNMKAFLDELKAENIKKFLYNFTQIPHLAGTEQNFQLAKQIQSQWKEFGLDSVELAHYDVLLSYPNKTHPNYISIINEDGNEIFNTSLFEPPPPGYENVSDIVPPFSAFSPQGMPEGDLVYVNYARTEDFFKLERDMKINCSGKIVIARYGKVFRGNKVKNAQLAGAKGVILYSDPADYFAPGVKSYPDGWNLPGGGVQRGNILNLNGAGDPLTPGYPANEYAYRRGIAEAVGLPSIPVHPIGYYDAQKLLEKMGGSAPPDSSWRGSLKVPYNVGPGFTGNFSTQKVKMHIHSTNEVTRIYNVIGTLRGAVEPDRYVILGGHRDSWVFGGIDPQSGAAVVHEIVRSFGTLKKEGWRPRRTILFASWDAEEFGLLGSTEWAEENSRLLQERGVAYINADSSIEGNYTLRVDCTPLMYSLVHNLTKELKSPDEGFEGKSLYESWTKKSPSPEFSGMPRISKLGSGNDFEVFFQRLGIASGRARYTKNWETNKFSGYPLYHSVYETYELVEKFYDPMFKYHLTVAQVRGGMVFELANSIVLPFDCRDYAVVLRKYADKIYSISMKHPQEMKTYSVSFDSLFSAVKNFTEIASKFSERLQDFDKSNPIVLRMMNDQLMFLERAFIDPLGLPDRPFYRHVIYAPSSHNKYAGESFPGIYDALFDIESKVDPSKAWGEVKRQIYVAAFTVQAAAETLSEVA
Procedure, shortened: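 Purified PSMA in 50 mM Tris pH 7.4, diluted to give 15–20% substrate conversion without inhibitor. Substrate PAB-Glu-γ-Glu at 10 μM final. Five serial inhibitor dilutions spanning 10–90% inhibition. 15 min at 37 °C with shaking. Stopped with methanolic TFA, buffered with K2HPO4, centrifuged. Supernatant quantified by HPLC; IC50 calculated.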
Molecule `O=C(O)CC[C@H](NP(=O)(O)OCCCCc1ccccc1)C(=O)O` has an IC50 of 180 nM. `O=C(O)CC[C@H](OP(=O)(O)O)C(=O)O` gave an IC50 of 15 nM. Molecule `O=C(O)CC[C@H](NP(=O)(O)OC[C@@H](NC(=O)c1ccccc1)C(=O)O)C(=O)O` has an IC50 of 700 nM. With `O=C(O)CC[C@H](NP(=O)(O)O)C(=O)O` [listing 1 of 2 here] the IC50 was 2.3 nM. `O=C(O)CC[C@H](NP(=O)(O)O)C(=O)O` [listing 2 of 2 here] gave an IC50 of 0.86 nM. `CN(CCOP(=O)(O)N[C@@H](CCC(=O)O)C(=O)O)C(=O)c1ccccc1` gave an IC50 of 280 nM. Work on `O=C(O)CC[C@H](NP(=O)(O)OCC(CCc1ccccc1)C(=O)O)C(=O)O` (stereo partly specified) yielded an IC50 of 790 nM. In the case of `CN(C(=O)c1ccccc1)[C@@H](COP(=O)(O)N[C@@H](CCC(=O)O)C(=O)O)C(=O)O`, the IC50 is reported as 55 nM. `O=C([O-])CC[C@H](NP(=O)([O-])OC[C@H](NC(=O)c1ccccc1)C(=O)[O-])C(=O)[O-].[K+].[K+].[K+].[K+]` gave an IC50 of 35 nM. For `O=C(O)CC[C@H](NP(=O)(O)OCCNC(=O)c1ccccc1)C(=O)O`, the IC50 was 1800 nM.

Each molecule was assayed on prostate-specific antigen (assay: Half life at pH 6.8 in presence of prostate-specific antigen). Conditions: prostate-specific antigen (enzyme incubation).
Type: ADME
`O=C([O-])CC[C@H](NP(=O)([O-])OC[C@H](NC(=O)c1ccccc1)C(=O)[O-])C(=O)[O-].[K+].[K+].[K+].[K+]` showed a half-life of 6.8 h.
